{"data": "Assay results pooled from the literature", "FGFR2": "Fibroblast growth factor receptor 2 (FGFR2, Homo sapiens, UniProt P21802)", "FGFR2 N549H": "Fibroblast growth factor receptor 2 (FGFR2, Homo sapiens, UniProt P21802, N549H)"}
{"Compound": "COc1ccc(COc2ccc(Cc3cnc(N)nc3N)cc2OC)cc1", "target": "FGFR2", "assay": "cell-free assay", "setting": "0.5 µM", "quantity": "remaining signal", "result": "102%"}
{"Compound": "Cc1cc(NC(=O)c2cccc3cc(-c4cccc5[nH]nc(N)c45)ccc23)ccc1F", "target": "FGFR2 N549H", "assay": "enzyme activity, inhibitor", "setting": "0.1 µM", "quantity": "activity vs control", "result": "33%"}
{"Compound": "Cc1ccc(NC(=O)c2ccc(C)c(C(F)(F)F)c2)cc1C#Cc1nn(C2CCC(O)CC2)c2ncnc(N)c12 (stereo not drawn)", "target": "FGFR2", "assay": "cell-free assay", "setting": "10 µM", "quantity": "remaining signal", "result": "0%"}
{"Compound": "C[C@@H]1CN(c2cc(-c3n[nH]c4ccc(OC5(C)CC5)cc34)ncn2)C[C@H](C)O1", "target": "FGFR2", "assay": "cell-free assay, competition with immobilised ligand", "setting": "0.1 µM", "quantity": "remaining binding", "result": "96%"}
{"Compound": "CC/C(=N\\NC(=O)NCc1cccc(O)c1)c1ccc(O)c(C)c1O", "target": "Fibroblast growth factor receptor 2 (FGFR2, Homo sapiens, UniProt P21802, V564I)", "assay": "enzyme activity, inhibitor", "setting": "0.1 µM", "quantity": "inhibition", "result": "-2.7%"}
{"Compound": "O=c1nc(-c2ccccn2)sc2ccccc12", "target": "FGFR2", "assay": "cell-free assay, competition with immobilised ligand", "setting": "1 µM", "quantity": "remaining binding", "result": "100%"}
{"Compound": "CCN(CC)CCNC(=O)c1c(C)[nH]c(/C=C2\\C(=O)Nc3ccc(F)cc32)c1C", "target": "FGFR2", "assay": "enzyme activity, inhibitor", "setting": "0.3 µM", "quantity": "inhibition", "result": "36%"}
{"Compound": "Cc1ccc(C(=O)Nc2ccc(CN3CCN(C)CC3)c(C(F)(F)F)c2)cc1C#Cc1cnc2cccnn12", "target": "FGFR2", "assay": "cell-free assay", "setting": "23.5 nM", "quantity": "remaining signal", "result": "32%"}
{"Compound": "Cc1sc(C(=O)NC2COC2)cc1-n1cc(NC(=O)Nc2c(F)cccc2Cl)cn1", "target": "FGFR2", "assay": "enzyme activity, inhibitor", "setting": "10 µM", "quantity": "remaining activity", "result": "105%"}
{"Compound": "C[C@H](c1ccnc(Nc2nc3ccc(-c4cc(N(C)C)ncn4)cc3[nH]2)c1)N1CCN(C(=O)CC(F)(F)F)CC1", "target": "FGFR2", "assay": "cell-free assay, competition with immobilised ligand", "setting": "0.1 µM", "quantity": "remaining binding", "result": "100%"}
{"Compound": "N#CCCc1ccc2c(c1)-c1[nH]c3ccc([N+](=O)[O-])cc3c1CC(=O)N2", "target": "FGFR2", "assay": "cell-free assay", "setting": "0.5 µM", "quantity": "remaining signal", "result": "93.2%"}
{"Compound": "Cc1cnc(NC2CCOCC2)nc1-n1cnc(C(=O)NC(CN)c2cc(F)cc(Cl)c2)c1 (stereo not drawn)", "target": "FGFR2 N549H", "assay": "enzyme activity, inhibitor, radiometric", "setting": "1 µM", "quantity": "remaining activity", "result": "99%"}
{"Compound": "CN(C)C1CCN(CC#Cc2nn(C3CCCC3)c3nc(NCc4ccccc4)ncc23)C1 (stereo not drawn)", "target": "FGFR2", "assay": "enzyme activity, inhibitor, FRET", "setting": "0.1 µM", "quantity": "inhibition", "result": "0%"}
{"Compound": "O=C(NCCCC1CCCCC1)c1ccc(CNC(=O)c2cnn(-c3ccccc3)c2C(F)(F)F)cc1", "target": "FGFR2", "assay": "cell-free assay, competition with immobilised ligand", "setting": "0.1 µM", "quantity": "remaining binding", "result": "100%"}
{"Compound": "COc1cc2c(Nc3ccc(Br)cc3F)ncnc2cc1OCC1CCN(C)CC1", "target": "FGFR2", "assay": "cell-free assay", "setting": "0.5 µM", "quantity": "remaining signal", "result": "38.4%"}
{"Compound": "O=C(Nc1cccnn1)N1CCC(=Cc2cccc(Oc3ccc(C(F)(F)F)cn3)c2)CC1", "target": "FGFR2", "assay": "cell-free assay, competition with immobilised ligand", "setting": "1 µM", "quantity": "remaining binding", "result": "96%"}
{"Compound": "CNC(=O)c1cc(Oc2ccc(NC(=O)Nc3ccc(Cl)c(C(F)(F)F)c3)cc2)ccn1", "target": "FGFR2", "assay": "enzyme activity, inhibitor", "setting": "10 µM", "quantity": "inhibition", "result": "98%"}
{"Compound": "CC(C)(C)c1nc(-c2cccc(NS(=O)(=O)c3c(F)cccc3F)c2F)c(-c2ccnc(N)n2)s1", "target": "FGFR2", "assay": "enzyme activity, inhibitor, radiometric", "setting": "1 µM", "quantity": "remaining activity", "result": "92%"}
